The record followed here is ChEMBL document CHEMBL2331166, “Antiproliferative withanolides from Datura wrightii” (J Nat Prod, 2013).

The test system of assay [1] is MRC5. The assay is described as follows: Selectivity index, ratio of IC50 for human MRC5 cells to IC50 for human U87 cells. Format: functional. Put shortly:
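MTS viability assay. MRC-5 fibroblasts and U87 glioblastoma cells were seeded at 2,500 cells/well and left about 6 h. Drug-containing media at a range of concentrations was then added, with 72 h further incubation at 37 °C in 5% CO2. Absorbance was read at 490 nm, in triplicate on two occasions. IC50s came from sigmoidal dose-response fits, and the index is the MRC-5/U87 IC50 ratio.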

Assay [2] concerns U-251. The assay is described as follows: Cytotoxicity against human U251 cells after 72 hrs by MTS assay. Format: functional, cell-based. As to conditions: U-251, 72 h. In outline: (§1)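 Monolayer cultures kept at 37 °C, 5% CO2, humidified, grown to 75–90% confluence; U87 and U251 maintained in DMEM with 10% FBS. Seeded at 2,500 cells/well and left about 6 h, then drug-containing medium added at various concentrations for 72 h. Viable cells read by MTS colorimetry at 490 nm. Triplicate, two separate occasions; IC50 from best-fit sigmoidal dose–response curves.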

Assay [3] is described as follows: Cytotoxicity against human U87 cells after 72 hrs by MTS assay. Format: functional, cell-based, U-87MG ATCC. As to conditions: U-87 MG. Put shortly:
as §1
(Tetrazolium dyes change colour on reduction, which living cells bring about.)

The test system of assay [4] is MRC5. The assay is described as follows: Cytotoxicity against human MRC5 cells after 72 hrs by MTS assay. Format: cell-based. Conditions: MRC5, 72 h.
A short description of assay [5]: Cytotoxicity against human MDA1986 cells after 72 hrs by MTS assay. Format: functional, cell-based. As to conditions: MDA1986, 72 h. Put shortly:
as §1

Assay [6] concerns U-251. The assay can be described thus: Increase in HSP32 expression in human U251 cells incubated for 24 hrs in presence of N-acetylcysteine by Western blotting method. Format: functional, cell-based. (A western blot detects proteins with antibodies after separation by electrophoresis.)
The subject of assay [7] is U-251. The assay can be described thus: Increase in HSP70 expression in human U251 cells at 5 uM incubated for 24 hrs by Western blotting method. Format: functional, cell-based. In outline:
(§2)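 U251 glioblastoma cells plated to stay subconfluent at harvest, grown overnight, then exposed to 0, 0.1, 0.5, 1 and 5 μM of each withanolide for 24 h. Lysates quantified, run on SDS-PAGE, transferred to nitrocellulose and immunoblotted for total HSP32 and HSP70. β-actin served as the loading control.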

Assay [8] deals with U-251. The assay can be described thus: Increase in HSP70 expression in human U251 cells at 5 uM incubated for 24 hrs in presence of N-acetylcysteine by Western blotting method. Format: functional, cell-based.
For assay [9], the system named is U-251. The assay is described as follows: Increase in HSP32 expression in human U251 cells incubated for 24 hrs by Western blotting method. Format: functional, cell-based. In outline: as §2

Activity calls are given as the source filed them. No cut-off for these calls is given here.

One may read the IC50 as the point on the concentration scale where inhibition reaches its midpoint. A high value points to a need for much substance.

With `CC1=C(CO)C(=O)O[C@@H]([C@@H](C)[C@H]2CC[C@H]3[C@@H]4C[C@H]5O[C@]56[C@@H](O)C=CC(=O)[C@]6(C)[C@H]4CC[C@]23C)C1` [WITHAFERIN A], in assay [1], the “Ratio IC50” value stood at 0.19. The IC50 in [2] turned out to be 690 nM; in assay [3], 1100 nM; in assay [4], 200 nM; in [5], 800 nM.

On to `C=C1C(=O)O[C@@H]2C[C@]1(C)OC[C@H]2[C@H]1CC[C@H]2[C@@H]3C[C@H]4O[C@]45CC=CC(=O)[C@]5(C)[C@H]3CC[C@]12C` [WITHAMETELIN F], for which the “Ratio IC50” value in [1] is reported as 6. The IC50 in assay [2] was found to be 1400 nM; in assay [3], 560 nM; in assay [4] it was 3300 nM; in [5] it was 1500 nM. In addition, the result in [6] and in [8] was inactive. Besides, in assay [7], the outcome was Active. Also, in [9], the Activity result is “Dose-dependent effect”.

Take `C=C1C(=O)O[C@@H]2C[C@]1(C)OC[C@H]2[C@H]1CC[C@H]2[C@@H]3CC=C4CC=CC(=O)[C@]4(C)[C@H]3C[C@@H](O)[C@]12C` [WITHAMETELIN L]: the “Ratio IC50” value in assay [1] is recorded as 7.4. Moreover, the IC50 in assay [2] stood at 1300 nM; in assay [3], 570 nM; in [4] it was 4200 nM; in [5], 2300 nM. The result in assay [6] and in assay [8] was inactive. The result in assay [7] was Active. Also, the Activity result in assay [9] is “Dose-dependent effect”.

Turning to `C=C1C(=O)O[C@@H]2C[C@]1(C)OC[C@H]2[C@H]1CC[C@H]2[C@@H]3C[C@@H](O)[C@@]4(O)CC=CC(=O)[C@]4(C)[C@H]3CC[C@]12C` [WITHAMETELIN O], in assay [1], the “Ratio IC50” value is 4.1. For the same molecule, the IC50 in [2] came out at 2800 nM; in [3] it was 1100 nM; in [4], 4600 nM; in [5], 3000 nM. Also, in [6], the result was inactive. In addition, the Activity result in [9] is “Dose-dependent effect”.

Take `C=C1C(=O)O[C@@H]2C[C@]1(C)OC[C@H]2[C@H]1CC[C@H]2[C@@H]3CC=C4CC=CC(=O)[C@]4(C)[C@H]3CC[C@]12C` [WITHAMETELIN]: the “Ratio IC50” value in assay [1] is reported as 5.1. Besides, the IC50 in assay [2] was 2200 nM; in assay [3] it was 1000 nM; in assay [4] it was 5100 nM; in [5] it was 2700 nM. Further, the result in assay [6] and in [8] was inactive. For the same molecule, in [7], the result was Active. Further, in [9], the Activity entry was “Dose-dependent effect”.

With `C=C1C(=O)O[C@@H]2C[C@@]1(C)OC[C@H]2[C@H]1CC[C@H]2[C@@H]3C[C@@H](O)[C@@]45C[C@H]4CC(=O)[C@]5(C)[C@H]3CC[C@]12C` [WITHAWRIGHTOLIDE], the “Ratio IC50” value in assay [1] amounted to 3.8. Moreover, the IC50 came out at 3600 nM in assay [2], 1500 nM in assay [3], 5600 nM in assay [4] and 3100 nM in [5]. Further, the result in [6] was inactive. The Activity entry in assay [9] was “Dose-dependent effect”.
